Experimental data taken from PMC9311154 (British Journal of Clinical Pharmacology, 2022).
“And” between values parts separate entries of the source, which are not always exact repeats. Equal values may be shown once. “Also recorded” adds a separate entry of the source. Read-outs that look alike come from different tables or passages of the source. Marks after values point to notes of the source that are not given here.

Legend:
C1 esterase inhibitor = C1 esterase inhibitor activity; assay type: in vivo, human; details: compared with placebo
Method in brief: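 Healthy men given the oral test compound (25, 50 or 100 mg once daily, or 25 mg twice daily) or placebo: single dose on day 1, washout days 2–3, dosing days 4–11, once-daily dose day 12. C1 esterase inhibitor activity measured in plasma by chromogenic substrate kit on a coagulation analyser, per manufacturer's instructions. Summarised descriptively, with no prespecified formal statistics.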

prothrombin time (PT) = test: Prothrombin time; assay type: in vivo, human; details: compared with placebo
[1] = system: activated partial thromboplastin time (aPTT); test: aPTT; assay type: in vivo, human
FXI = FXI concentration; assay type: in vivo, human; details: compared with placebo
Method in brief: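 Healthy men randomised to the oral test compound (25/50/100 mg once daily or 25 mg twice daily) or placebo. Single dose day 1, washout days 2–3, repeat dosing days 4–11, final dose day 12, after an overnight fast of at least 10 h on profiling days. FXI concentration measured by microtitre-plate ELISA with polyclonal antibodies. Descriptive summary only.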

[2] = system: activated partial thromboplastin time (aPTT); details: whole blood or plasma, in vitro and ex vivo; cited from earlier work
Safety and tolerability [3] = assay type: in vivo, human
Method in brief: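 Randomised, single-blind, placebo-controlled dose escalation in healthy men, 36 on active and 12 on placebo. Adverse events counted as treatment-emergent if they began or worsened after first study medication, up to 7 days post-treatment. Also assessed: physical examination, vital signs, 12-lead ECG and clinical laboratory tests. All participants dosed at least once were analysed descriptively.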

Safety and tolerability [4] = assay type: in vivo, human; remark: listed apart in the source
[5] = animal models; cited from earlier work
[6] = BAY 2433334 pharmacokinetics in plasma and urine, Parts A and B; assay type: in vivo, human; details: for tmax: median (range)
[7] = 25 mg multiple dose + midazolam
[8] = 25 mg treatment sequence, Total (N = 24)
[9] = 75 mg multiple dose + midazolam
[10] = 75 mg treatment sequence, Total (N = 24)
[11] = multiple once‐daily dosing for 9 consecutive days

CC[C@@H](C(=O)Nc1ccc(C(N)=O)c(F)c1)n1cc(OC)c(-c2cc(Cl)ccc2-n2cc(C(F)(F)F)nn2)cc1=O [BAY 2433334]
Effect on complement C1 esterase inhibitor activity (C1 esterase inhibitor): no significant effect | Effect on PT (absolute and INR values) (prothrombin time (PT)): no effect | Prolongation of aPTT ([1]; Parts A and B): dose‐dependent prolongation | first time point at which prolongation of aPTT was apparent ([1]; after dosing): 30 min | time of maximal aPTT prolongation after dosing ([1]; in vivo): approximately 4 h | Effect on FXI concentrations (FXI): no significant effect | Prolongation of aPTT [2]: concentration‐dependent prolongation | Adverse event(s) of special interest: Bleeding (Safety and tolerability [3]; 25 mg BID): 0 Number (%) | Any adverse event(s) of special interest (Safety and tolerability [3]; 25 mg BID): 1 (11.1%) Number (%) | Any study drug‐related adverse event(s) (Safety and tolerability [3]; 25 mg BID): 0 Number (%) | Any study procedure‐related adverse event(s) (Safety and tolerability [3]; 25 mg BID): 2 (22.2%) Number (%) | TEAE: Medical device site urticaria (Safety and tolerability [3]; 25 mg BID): 1 (11.1%) Number (%) | Adverse event(s) of special interest: Investigations (Safety and tolerability [3]; 25 mg BID, Glutamate dehydrogenase increased): 1 (11.1%) ^e Number (%) | Adverse event(s) of special interest: Bleeding (Safety and tolerability [3]; 25 mg OD): 0 Number (%) | Any adverse event(s) of special interest (Safety and tolerability [3]; 25 mg OD): 1 (11.1%) Number (%) | Any study drug‐related adverse event(s) (Safety and tolerability [3]; 25 mg OD): 0 Number (%) | Any study procedure‐related adverse event(s) (Safety and tolerability [3]; 25 mg OD): 1 (11.1%) Number (%) | TEAE: Medical device site urticaria (Safety and tolerability [3]; 25 mg OD): 0 Number (%) | Adverse event(s) of special interest: Investigations (Safety and tolerability [3]; 25 mg OD, Amylase increased): 1 (11.1%) ^c Number (%) | Adverse event(s) of special interest: Bleeding (Safety and tolerability [3]; 50 mg OD): 0 Number (%) | Any adverse event(s) of special interest (Safety and tolerability [3]; 50 mg OD): 1 (11.1%) Number (%) | Any study drug‐related adverse event(s) (Safety and tolerability [3]; 50 mg OD): 0 Number (%) | Any study procedure‐related adverse event(s) (Safety and tolerability [3]; 50 mg OD): 3 (33.3%) Number (%) | TEAE: Medical device site urticaria (Safety and tolerability [3]; 50 mg OD): 0 Number (%) | Adverse event(s) of special interest: Investigations (Safety and tolerability [3]; 50 mg OD, Lipase increased): 1 (11.1%) ^d Number (%) | Adverse event(s) of special interest: Bleeding (Safety and tolerability [3]; 100 mg OD): 0 Number (%) | Any adverse event(s) of special interest (Safety and tolerability [3]; 100 mg OD): 1 (11.1%) Number (%) | Any study procedure‐related adverse event(s) (Safety and tolerability [3]; 100 mg OD): 1 (11.1%) Number (%) | TEAE: Medical device site urticaria (Safety and tolerability [3]; 100 mg OD): 1 (11.1%) Number (%) | Any study drug‐related adverse event(s) (Safety and tolerability [3]; 100 mg OD, Headache): 2 Number (%) and 2 (22.2%) ^b Number (%) | Adverse event(s) of special interest: Investigations (Safety and tolerability [3]; 100 mg OD, Lipase increased): 1 (11.1%) ^d Number (%) | Adverse events leading to discontinuation (Safety and tolerability [3]; Parts A or B): No adverse events leading to discontinuation | Adverse event(s) of special interest: Bleeding (Safety and tolerability [3]; Total BAY 2433334 (n = 36)): 0 Number (%) | Adverse event(s) of special interest: Investigations (Safety and tolerability [3]; Total BAY 2433334 (n = 36)): 4 (11.1%) Number (%) | Any adverse event(s) of special interest (Safety and tolerability [3]; Total BAY 2433334 (n = 36)): 4 (11.1%) Number (%) | Any study drug‐related adverse event(s) (Safety and tolerability [3]; Total BAY 2433334 (n = 36)): 2 (5.6%) Number (%) | Any study procedure‐related adverse event(s) (Safety and tolerability [3]; Total BAY 2433334 (n = 36)): 7 (19.4%) Number (%) | TEAE: Medical device site urticaria (Safety and tolerability [3]; Total BAY 2433334 (n = 36)): 2 (5.6%) Number (%) | Adverse events related to bleeding (Safety and tolerability [3]; all study parts): no clinically relevant adverse events related to bleeding | Serious adverse events (Safety and tolerability [3]; all study parts): no serious adverse events were reported | Tolerability (Safety and tolerability [3]; all study parts): well tolerated | Effects on vital signs, ECG or clinical laboratory investigations (Safety and tolerability [3]; other than the anticipated prolongation of aPTT): No clinically relevant effects | Adverse event(s) of special interest (Safety and tolerability [4]; [7]): 0 Number (%) | Study drug‐related adverse event(s) (Safety and tolerability [4]; [7]): 0 Number (%) | Study procedure‐related adverse event(s) (Safety and tolerability [4]; [7]): 0 Number (%) | Adverse event(s) of special interest (Safety and tolerability [4]; 25 mg multiple dose alone): 0 Number (%) | Study drug‐related adverse event(s) (Safety and tolerability [4]; 25 mg multiple dose alone): 0 Number (%) | Study procedure‐related adverse event(s) (Safety and tolerability [4]; 25 mg multiple dose alone): 1 (4.2%) Number (%) | Adverse event(s) of special interest (Safety and tolerability [4]; 25 mg single dose + midazolam): 0 Number (%) | Study drug‐related adverse event(s) (Safety and tolerability [4]; 25 mg single dose + midazolam): 0 Number (%) | Study procedure‐related adverse event(s) (Safety and tolerability [4]; 25 mg single dose + midazolam): 0 Number (%) | Adverse event(s) of special interest (Safety and tolerability [4]; [8]): 0 Number (%) | Study drug‐related adverse event(s) (Safety and tolerability [4]; [8]): 0 Number (%) | Study procedure‐related adverse event(s) (Safety and tolerability [4]; [8]): 4 (16.7%) Number (%) | Adverse event(s) of special interest (Safety and tolerability [4]; [9]): 0 Number (%) | Study drug‐related adverse event(s) (Safety and tolerability [4]; [9]): 0 Number (%) | Adverse event(s) of special interest (Safety and tolerability [4]; 75 mg multiple dose alone): 0 Number (%) | Study drug‐related adverse event(s) (Safety and tolerability [4]; 75 mg multiple dose alone): 0 Number (%) | Study procedure‐related adverse event(s) (Safety and tolerability [4]; 75 mg multiple dose alone): 0 Number (%) | Adverse event(s) of special interest (Safety and tolerability [4]; 75 mg single dose + midazolam): 0 Number (%) | Study drug‐related adverse event(s) (Safety and tolerability [4]; 75 mg single dose + midazolam): 0 Number (%) | Study procedure‐related adverse event(s) (Safety and tolerability [4]; 75 mg single dose + midazolam): 0 Number (%) | Adverse event(s) of special interest (Safety and tolerability [4]; [10]): 0 Number (%) | Study drug‐related adverse event(s) (Safety and tolerability [4]; [10]): 0 Number (%) | Study procedure‐related adverse event(s) (Safety and tolerability [4]; [10]): 2 (8.3%) Number (%) | Study drug‐related TEAEs (Safety and tolerability [4]; Part C): No study drug‐related TEAEs | Participants who discontinued study medication because of TEAEs (Safety and tolerability [4]; Part C, 75 mg): 2 participants | Reduction in thrombus weight [5]: dose‐dependent reductions | Dose proportionality of AUC and Cmax in plasma ([6]; 25–100 mg OD, single and multiple dosing, Part A): dose proportional; also recorded: appeared to increase dose proportionally | arithmetic mean renal elimination (%AE,ur) of unchanged drug ([6]; after multiple dosing): 10.1–13.5% | RLIN, range ([6]; after once‐daily administration): 1.03–1.08 | arithmetic mean renal elimination (%AE,ur) of unchanged drug ([6]; after single‐dose administration): 7.61–13.4 % of the dose | geometric mean terminal half‐life (t1/2), range across treatment groups ([6]; day 1): 14.0 to 15.9 h | tmax ([6]; day 1, 25 mg BID group): 3.00 (1.00–5.98) h | tmax ([6]; day 1, 25 mg OD): 2.00 (1.48–5.98) h | tmax ([6]; day 1, 50 mg OD): 2.00 (0.750–4.00) h | tmax ([6]; day 1, 100 mg OD): 3.97 (1.47–6.00) h | apparent oral clearance, geometric means ([6]; day 1, across treatment groups): 3.68 to 4.09 L/h | median time to Cmax, range across treatment groups ([6]; day 1, all treatment groups): 2.00 to 3.97 h | tmax ([6]; day 12, 25 mg BID): 1.50 (1.00–6.00) h | tmax ([6]; day 12, 25 mg OD): 4.00 (1.00–6.03) h | tmax ([6]; day 12, 50 mg OD): 3.00 (0.750–6.05) h | tmax ([6]; day 12, 100 mg OD): 4.00 (1.50–6.00) h | apparent oral clearance, geometric means ([6]; day 12, across treatment groups): 3.39 to 4.04 L/h | mean terminal half‐life (t1/2), range across treatment groups ([6]; day 12, after multiple dosing): 15.8 to 17.8 h | median time to Cmax, range across once‐daily groups ([6]; day 12, once‐daily dosing): 3.00 to 4.00 h | RAAUC geometric mean, range [6, 11]: 1.50–1.72 | RACmax geometric mean, range [6, 11]: 1.41–1.63
